NSD2 HMT inh: NSD2 histone methyltransferase inhibitors, primary screen, biochemical, AlphaScreen, single concentration, set 2. Histone-lysine N-methyltransferase NSD2 (Homo sapiens), O96028. NSD2 peptide methylation, 120 min. inhibition, % at 12.5 µM. 310,000 tested, 0.54% active. AID 743445, 2014; in the data active = inhibition above about 50%
MITF TRPM1 HTS: activators of MITF-driven TRPM1 promoter reporter, primary screen, cell-based, SK-MEL-5, luciferase, single point | activation, % at 12.5 µM | SK-MEL-5 TRPM1-promoter luciferase, 24 h; % of positive control, neutral wells = 0 | 300,000 tested, 0.75% active | AID 588334, 2011;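 active = mean activation of at least 80% with every replicate also reaching 80%; inconclusive = mean reaches 80% but some replicate falls short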;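 note: 0% = neutral control wells and 100% = parthenolide positive control wells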
esBAF inh: Bmi1 luciferase reporter increase in mESCs, primary screen, esBAF inhibitor project, mouse ES cells, Bmi1 luciferase knock-in, single point; 24 h; 100% = twice the neutral-well signal; reporter increase, % at 12.5 µM; 350,000 tested, 2% active; AID 602393, 2012; in the data active = activation above about 40%; inconclusive = no clear call, values can overlap the other calls;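 note: 0% = median of the plate's neutral control wells and 100% = double that signal; a rise in the Bmi1 reporter signal indicates esBAF inhibition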
Wnt act: Wnt/beta-catenin pathway activators, primary screen, cell-based, plate reader, single point; activation, % at 9.35 µM; AID 743398, 2014; Wnt/beta-catenin reporter cell assay, activator; 300,000 tested, 1.2% active; in the data active = activation above about 30%, passing the limit was not always enough; inconclusive = no clear call, values can overlap the other calls;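 note: 0% = neutral control wells and 100% = positive control wells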
Xi reactivation: activators of inactive X chromosome reactivation, primary screen, imaging, XiGFP fibroblasts, GFP high-content imaging, set 2 | XiGFP mouse fibroblasts, % GFP-positive cells imaging, 3 d; cells co-treated with 5-aza-dC sensitizer; scaled so ellipticine positive control = 100% | activation, % at 7.58 µM | 360,000 tested, 0.055% active | AID 743238, 2013;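 active = mean normalized replicate activation at least 10% and every replicate at or above 10%; inconclusive = only one of the two criteria met; inactive = mean below 10% and not all replicates reach 10%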;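 note: 0% = median of on-plate neutral control wells and 100% = ellipticine 6 µM median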
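System: 68-5-11 XiGFP fibroblast line; Timing: 3 days compound exposure; Compound dosing: one concentration, pinned; Benchmarks: positive control ellipticine, 6 µM final; Buffer or medium: DMEM containing 5-aza-dC.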
CASP6 VEID inh: human caspase-6 inhibitors, primary screen, biochemical, VEID-R110 fluorescence, single point, set 2; AID 686996, 2013; purified caspase-6, Z-VEID-R110 cleavage fluorescence; 350,000 tested, 0.53% active; inhibition, % at 12.5 µM;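 active = mean inhibition across replicates at least about 35%, with every replicate also reaching that limit, limit read from the data; inconclusive = only one of the two criteria met; inactive = neither criterion met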;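 note: 0% = median of neutral control wells and 100% = no fluorescence left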
Numbers without * were called inactive. Most compounds without a hit are left out; they make up all but 3% or so of the library.

How did Cc1ccc(/C=C/c2ccc3cccc(O)c3n2)s1 do in these assays?
NSD2 HMT inh: 0.6; MITF TRPM1 HTS: 44.2; esBAF inh: 29.2; Wnt act: inconclusive; Xi reactivation: 0.6; CASP6 VEID inh: 0.9

Results for Cc1ccnc(NC(=O)c2ccc(S(=O)(=O)N3CCCCC3)cc2)c1 ?
NSD2 HMT inh: 0.7; MITF TRPM1 HTS: 16.0; esBAF inh: 18.6; Wnt act: 1.7; Xi reactivation: 0.2; CASP6 VEID inh: -0.8

How did COC(=O)Cc1ccc(NC(=O)c2cccs2)cc1 do in these assays?
NSD2 HMT inh: -7.2; MITF TRPM1 HTS: 67.5; esBAF inh: 48.8*; Wnt act: 17.7

How did CCOC(=O)c1ccc(NC(=O)C2C3CCC(C3)C2C(=O)O)cc1 (configuration not stated) do in these assays?
NSD2 HMT inh: -3.1; MITF TRPM1 HTS: 30.1; esBAF inh: 15.5; Wnt act: 0.0

Results for CCOc1cc(/C=N/NC(=O)c2cc(C)[nH]n2)ccc1OC(=O)c1ccc([N+](=O)[O-])cc1 ?
NSD2 HMT inh: -1.2

How did CO[C@@H]1CN(C)C(=O)c2ccc(NC(C)=O)cc2OC[C@@H](C)N(C(=O)c2ccccn2)C[C@H]1C do in these assays?
esBAF inh: -5.7; Xi reactivation: 0.3; CASP6 VEID inh: -0.3

How did O=C(O)c1ccc(NC2=C(N3CCOCC3)C(=O)c3ccccc3C2=O)cc1 do in these assays?
NSD2 HMT inh: 95.4*; MITF TRPM1 HTS: 7.1; Wnt act: -4.5; Xi reactivation: 0.0

What do the screens show for `Cc1ccc(-c2c(C)n([O-])c3c([n+]2=O)CCCC3)cc1`?
NSD2 HMT inh: 0.9; MITF TRPM1 HTS: 7.0; Wnt act: 3.6; Xi reactivation: 0.0; CASP6 VEID inh: -1.7

Results for O=C(Nc1ccc2c(c1)CCCN2C(=O)c1ccccc1)c1ccccc1 ?
NSD2 HMT inh: 1.6; MITF TRPM1 HTS: 34.4; esBAF inh: 46.1*; Wnt act: -1.8; Xi reactivation: 0.3; CASP6 VEID inh: -4.9

What do the screens show for `CCN(CC)CCn1c(SCC(=O)NCc2ccco2)nc2c(sc3ccccc32)c1=O`?
NSD2 HMT inh: 20.6; esBAF inh: 1.8; Wnt act: 47.3*

What do the screens show for `Cc1cccc(S(=O)(=O)N(C)C[C@H]2OCc3ccccc3-c3ccccc3C(=O)N([C@@H](C)CO)C[C@H]2C)c1`?
Xi reactivation: -1.2

How did COCCCn1c(SCC(=O)Nc2ccc(C(C)=O)cc2)nc2ccccc2c1=O do in these assays?
esBAF inh: 65.7*

How did O=C(NCC[C@H]1CC[C@H](NC(=O)C2CC2)[C@H](CO)O1)c1ccc(F)cc1 do in these assays?
esBAF inh: 1.6; Xi reactivation: -0.2; CASP6 VEID inh: -3.4

What do the screens show for `CCCCn1c(N)c(N(CC(C)C)C(=O)c2cc(-c3ccco3)nc3ccccc23)c(=O)[nH]c1=O`?
NSD2 HMT inh: 3.6; MITF TRPM1 HTS: -3.3; esBAF inh: 6.1; Wnt act: -3.8; Xi reactivation: 0.0; CASP6 VEID inh: 39.3*

Results for O=C(c1ccc(-c2ccc([N+](=O)[O-])cc2Cl)o1)N1CCOCC1 ?
NSD2 HMT inh: 10.4; MITF TRPM1 HTS: -8.1; Wnt act: 1.5; Xi reactivation: 0.0; CASP6 VEID inh: 0.3

Results for O=C(COc1ccccc1)Nc1nc2c(s1)CCCC2 ?
NSD2 HMT inh: 2.8; MITF TRPM1 HTS: 113.9*; esBAF inh: 58.0*; Wnt act: 20.2; Xi reactivation: 0.2; CASP6 VEID inh: -4.3

How did CCCC(=O)N1CC2(CN(C(C)=O)C2)c2c(n(C)c3cc(OC)ccc23)[C@H]1CO do in these assays?
Xi reactivation: 0.0

How did CO[C@H]1CN(C)C(=O)c2cc(NC(C)=O)ccc2OC[C@@H](C)N(CC2CC2)C[C@@H]1C do in these assays?
esBAF inh: -0.1; Xi reactivation: 0.4; CASP6 VEID inh: -0.6

What do the screens show for `C[C@H](CO)N1C[C@H](C)[C@@H](CN(C)S(=O)(=O)c2ccc(F)cc2)Oc2ccc(NS(C)(=O)=O)cc2CC1=O`?
esBAF inh: -1.5; Xi reactivation: 0.0; CASP6 VEID inh: 43.7*

What do the screens show for `COc1ccc(CC(=O)OCC(=O)c2c[nH]c3ccccc23)cc1`?
MITF TRPM1 HTS: -11.3; esBAF inh: 0.6; Wnt act: 1.8; Xi reactivation: 0.2; CASP6 VEID inh: 2.9

What do the screens show for `O=C(Cc1ccccc1)N/N=C/C=C/c1ccccc1[N+](=O)[O-]`?
NSD2 HMT inh: -0.7; Wnt act: 34.8*; Xi reactivation: 0.1; CASP6 VEID inh: -3.3

What do the screens show for `CC(=Nc1cccc(O)c1)c1sc2ccccc2c1O`?
NSD2 HMT inh: -1.3; MITF TRPM1 HTS: 55.2; esBAF inh: 82.1*; Wnt act: 20.0; CASP6 VEID inh: -2.0

Results for CC=Cc1ccc2n(c1=O)C[C@@H]1[C@@H](CO)[C@H](C(=O)N3CCOCC3)N(Cc3ccccc3OC)[C@H]21 (mixture of isomers) ?
esBAF inh: 0.1; Xi reactivation: 0.1; CASP6 VEID inh: 1.6

Results for CCN1[C@@H]2c3ccc(C4=CCCC4)c(=O)n3C[C@@H]2[C@@H](CO)[C@@H]1C(=O)NCCc1ccccc1 ?
esBAF inh: -3.2; Xi reactivation: 0.3; CASP6 VEID inh: 1.3

Results for COc1cc(/C=N/Nc2ccc(C(=O)O)cc2)cc(OC)c1OC ?
NSD2 HMT inh: 1.3; MITF TRPM1 HTS: inconclusive; esBAF inh: 56.4*; Wnt act: 25.3; Xi reactivation: -0.1; CASP6 VEID inh: 8.6

What do the screens show for `CCCNC(=O)N1CC2(C1)CN(C(=O)COC)[C@H](CO)c1c2c2ccc(OC)cc2n1C`?
Xi reactivation: 0.3

How did COc1ccc(-c2ccc(C(=O)Nc3ccccc3)c3occc23)c(C)c1 do in these assays?
NSD2 HMT inh: -1.9; esBAF inh: 85.6*; Wnt act: 5.2; Xi reactivation: 0.1; CASP6 VEID inh: -1.3

Results for Cc1ccc(NC(=O)CN(C)C(=O)Cn2ncc(Cl)c(Cl)c2=O)cc1 ?
NSD2 HMT inh: 6.2; MITF TRPM1 HTS: -90.9; Xi reactivation: 2.2; CASP6 VEID inh: 40.6*

How did Cc1ccc(-c2cn3nc(-c4ccccc4)c(-c4ccccc4)nc3n2)cc1 do in these assays?
NSD2 HMT inh: -10.8; Wnt act: 1.0; Xi reactivation: 78.5*; CASP6 VEID inh: 3.7

What do the screens show for `C[C@H](O)C#Cc1ccc2c(c1)O[C@H](CN(C)CC1CC1)[C@H](C)CN([C@@H](C)CO)S2(=O)=O`?
esBAF inh: 2.3; Xi reactivation: -1.0

How did O=C(Nc1ccccc1Cl)c1csc(-c2cccnc2)n1 do in these assays?
NSD2 HMT inh: -2.5; MITF TRPM1 HTS: 26.1; esBAF inh: 59.5*; Wnt act: -0.6; Xi reactivation: -0.1; CASP6 VEID inh: -0.9
